Experimental data of several laboratories.
Lines come from different studies, so protocols differ.
Target: Serine/threonine-protein kinase Sgk1 (SGK1, Homo sapiens, UniProt O00141)
Sequence (O00141 1-431, as in one of the studies): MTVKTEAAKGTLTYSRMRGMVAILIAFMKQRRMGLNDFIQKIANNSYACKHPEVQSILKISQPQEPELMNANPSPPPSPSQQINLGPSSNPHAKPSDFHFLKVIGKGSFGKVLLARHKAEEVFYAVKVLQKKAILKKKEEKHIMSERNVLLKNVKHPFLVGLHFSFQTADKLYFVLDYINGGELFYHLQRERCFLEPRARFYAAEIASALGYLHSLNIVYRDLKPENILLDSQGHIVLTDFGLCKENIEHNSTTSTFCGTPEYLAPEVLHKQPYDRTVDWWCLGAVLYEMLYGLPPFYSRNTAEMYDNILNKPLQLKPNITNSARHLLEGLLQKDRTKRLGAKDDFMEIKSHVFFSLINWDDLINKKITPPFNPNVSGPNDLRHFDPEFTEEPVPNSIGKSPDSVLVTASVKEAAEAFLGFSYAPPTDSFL

| Structure (SMILES) | assay | conditions | endpoint | result |
| --- | --- | --- | --- | --- |
| Cc1nc(C2CCN(C(=O)c3ccc(OC(F)(F)F)cc3N)CC2)c2ncc(N3CCN(C)CC3)cc2n1 | cell-free assay, competition with immobilised ligand | 1 µM | remaining binding | 100% |
| CC(C)(O)[C@H]1CC[C@H](Nc2ccc3ncc(-c4cccc(C(F)(F)F)c4)n3n2)CC1 | enzyme activity, inhibitor | 1 µM | remaining activity | 99.4% |
| CN(C(=O)c1ccccc1)c1cc(N(C)c2ccc3c(c2)CCc2ccc(C(=O)NCCN4CCOCC4)cc2C3=O)ccc1F | cell-free assay, competition with immobilised ligand | 1 µM | remaining binding | 100% |
| FC(F)(F)Oc1cccc(-c2cnc3ccc(-c4ccncc4)nn23)c1 | enzyme activity, inhibitor, radiometric | 5 µM | activity vs control | 108% |
| Cn1c(=O)n(-c2ccc(C(C)(C)C#N)cc2)c2c3cc(-c4cnc5ccccc5c4)ccc3ncc21 | enzyme activity, inhibitor | 10 µM | remaining activity | 98% |
| O=C(O)[C@H]1[C@H](Cn2nnc3ccccc3c2=O)CC[C@@H]1C(=O)c1ccc(OCCC2CCOCC2)cc1 | cell-free assay, competition with immobilised ligand | 1 µM | remaining binding | 100% |
| CNCc1ccc(-c2cc(-c3nc(-c4ccc(S(=O)(=O)C(C)C)cc4)cnc3N)on2)cc1 | enzyme activity, inhibitor | 2 µM | inhibition | 0% |
| Nc1ncnc2occ(-c3ccc(NC(=O)Nc4cc(C(F)(F)F)ccc4F)cc3)c12 | cell-free assay, inhibitor | 20 µM | remaining signal | 10% |
| O=C(Nc1cnc(Oc2ccc(F)cc2)nc1)N1CCc2ncccc2[C@@H]1c1ccc(F)cc1 | cell-free assay, competition with immobilised ligand | 1 µM | remaining binding | 75% |
| CN(C)C1CCN(CC#Cc2nn(C3CCCC3)c3nc(NCc4ccccc4)ncc23)C1 (centres unmarked) | enzyme activity, inhibitor, FRET | 0.1 µM | inhibition | 6% |
| CCC(=N\O)/C(C)=C/c1ccc(F)cc1 | cell-free assay, competition with immobilised ligand | 1 µM | remaining binding | 89% |
| CCN(CC)CCNC(=O)c1c(C)[nH]c(/C=C2\C(=O)Nc3ccc(F)cc32)c1C | enzyme activity, inhibitor | 10 µM | inhibition | 86% |
| c1nc2c(Nc3ccc4c(c3)OCCO4)nc(Nc3ccc4c(c3)OCCO4)nc2[nH]1 | enzyme activity, inhibitor | 10 µM | activity vs control | 100% |
| CCCOc1ccc(OC)c(F)c1C(=O)c1ccc(C(=O)N[C@@H]2CNC[C@H]2NC(=O)c2ccc3[nH]ncc3c2)cc1 | enzyme activity, inhibitor | 0.1 µM | remaining activity | 64% |
| Cc1ccc(Nc2nccc(N(C)c3ccc4c(C)n(C)nc4c3)n2)cc1S(N)(=O)=O | enzyme activity, inhibitor | 0.3 µM | inhibition | -14% |
| O=C1Nc2ccc(Cl)cc2C1=Cc1cc(Cl)c(O)c(Cl)c1 | cell-free assay | 0.5 µM | remaining signal | 91.3% |
| CC(C)(C)C(=O)c1sc(NC2CCCCC2)nc1N | enzyme activity, inhibitor | 10 µM | remaining activity | 91% |
| O=C(NCCCC1CCCCC1)c1ccc(CNC(=O)c2cnn(-c3ccccc3)c2C(F)(F)F)cc1 | cell-free assay, competition with immobilised ligand | 0.1 µM | remaining binding | 100% |
| COc1cc2ncnc(Nc3ccc(Oc4ccccc4)cc3C)c2cc1OC | enzyme activity, inhibitor | 1 µM | inhibition | 8% |
| COc1cc(/C=C/C(=O)CC(=O)/C=C/c2ccc(O)c(OC)c2)ccc1O | enzyme activity, inhibitor | 1 µM | activity vs control | 82% |
